Experiment [1] relates to Human betaherpesvirus 5. As to the kind of experiment: Antiviral activity of compound against HCMvirus in yield reduction experiments. Type of experiment: functional. The gist of the method:
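HCMV Towne strain (plaque-purified isolate P_O) grown on HFF cells in 96-well dishes, infected at moi 0.5-1 PFU/cell. After adsorption, compound added in 1:3 serial dilutions from 100 to 0.14 µM, in duplicate. 7 days at 37 °C, then one freeze-thaw. Progeny titred by plaque count on fresh HFF monolayers.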

The test system of experiment [2] is KB. As to the kind of experiment: Inhibitory activity of compound against KB cell growth [>-indicates IC50/IC90 was not reached at the noted (highest) concentration tested]. As to conditions: Homo sapiens. The experiment is classed as functional, cell-based. A digest of the protocol:
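KB cells plated at 3000-5000 cells/well and held overnight at 37 °C. Compound added in quadruplicate at six to eight concentrations, then 48 h at 37 °C in CO₂ (about two population doublings). Cells fixed with 95% ethanol, stained with 0.1% crystal violet, dye eluted with acidified ethanol and read at 570 nm. IC50 from regression.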

A word on the IC90: it is the concentration at which the effect reaches the 90% level. A higher IC90 goes with weaker potency. A word on the IC50: it is the concentration needed to halve the response being measured. Consider `OC[C@H]1O[C@H](n2c(Br)nc3cc(Cl)c(Cl)cc32)[C@@H](O)[C@H]1O`, for which the 90% effect level in experiment [1] (IC90) was put at 200 nM. In experiment [2], this compound showed an IC50 of more than 100000 nM.
For `OC[C@H]1O[C@@H](n2c(Cl)nc3cc(Cl)c(Cl)cc32)[C@H](O)[C@@H]1O`, in experiment [1], it took 1400 nM to reach the 90% level (IC90).

The values above are taken from ChEMBL document CHEMBL1129492, “Structure-activity relationships among 2-substituted 5,6-dichloro-, 4,6-dichloro-, and 4,5-dichloro-1-[(2-hydroxyethoxy) methyl]- and -1-[(1,3-dihydroxy-2-propoxy) methyl]benzimidazoles” (J Med Chem, 1996).
